# Source: ChEMBL document CHEMBL4316601, “Esterase-Sensitive and pH-Controlled Carbon Monoxide Prodrugs for Treating Systemic Inflammation” (J Med Chem, 2019)
# The source made the active and inactive calls. The calls are words filed in the database; no cut-off is given here.
# Key:
# [1] = system: Mus musculus; test: Hepatoprotective activity in LPS-stimulated C57BL/6 mouse assessed as reduction in LPS-induced AST levels at 10 mg/kg, ip pretreated for 30 mins followed by LPS addition and measured after 6 hrs; format: functional, organism-based
# [2] = system: Mus musculus; test: Hepato-protective activity in LPS-stimulated C57BL/6 mouse assessed as reduction in LPS-induced liver injury at 10 mg/kg, ip pretreated for 30 mins followed by LPS addition and measured after 6 hrs by hematoxylin and eosin staining based assay; format: functional, organism-based
# [3] = system: Mus musculus; test: Antiinflammatory activity in LPS-stimulated C57BL/6 mouse assessed as inhibition of LPS-induced serum TNFalpha levels at 10 mg/kg, ip pretreated for 30 mins followed by LPS addition and measured after 6 hrs by ELISA; format: functional, organism-based
# [4] = system: RAW264.7; test: Cytotoxicity against mouse RAW264.7 cells assessed as reduction in cell viability at 200 uM by WST8 assay; format: cell-based; conditions: raw264.7, 200 µM
# [5] = system: Mus musculus; test: Hepatoprotective activity in LPS-stimulated C57BL/6 mouse assessed as reduction in LPS-induced ALT levels at 10 mg/kg, ip pretreated for 30 mins followed by LPS addition and measured after 6 hrs; format: functional, organism-based
# [6] = system: RAW264.7; test: Antiinflammatory activity in mouse RAW264.7 cells assessed as reduction in LPS-induced TNFalpha secretion at 12.5 to 100 uM preincubated for 4 hrs followed by LPS addition and measured after 1 hr by ELISA; format: functional, cell-based
# [7] = molecular target: T1, Liver carboxylesterase (Sus scrofa, UniProt Q29550); test: Drug metabolism in PBS buffer assessed as porcine liver esterase-mediated (1S,4S)-1,4-Dimethyl-7-oxo-5,6-diphenyl-3-(phenylsulfonyl)bicyclo[2.2.1]hept-5-ene-2-carbaldehyde formation at pH 7 at 20 uM incubated for 48 hrs by HPLC analysis; format: ADME; conditions: pig, isolated protein, pH 7, 48 h
# T1 sequence (Q29550 whole entry): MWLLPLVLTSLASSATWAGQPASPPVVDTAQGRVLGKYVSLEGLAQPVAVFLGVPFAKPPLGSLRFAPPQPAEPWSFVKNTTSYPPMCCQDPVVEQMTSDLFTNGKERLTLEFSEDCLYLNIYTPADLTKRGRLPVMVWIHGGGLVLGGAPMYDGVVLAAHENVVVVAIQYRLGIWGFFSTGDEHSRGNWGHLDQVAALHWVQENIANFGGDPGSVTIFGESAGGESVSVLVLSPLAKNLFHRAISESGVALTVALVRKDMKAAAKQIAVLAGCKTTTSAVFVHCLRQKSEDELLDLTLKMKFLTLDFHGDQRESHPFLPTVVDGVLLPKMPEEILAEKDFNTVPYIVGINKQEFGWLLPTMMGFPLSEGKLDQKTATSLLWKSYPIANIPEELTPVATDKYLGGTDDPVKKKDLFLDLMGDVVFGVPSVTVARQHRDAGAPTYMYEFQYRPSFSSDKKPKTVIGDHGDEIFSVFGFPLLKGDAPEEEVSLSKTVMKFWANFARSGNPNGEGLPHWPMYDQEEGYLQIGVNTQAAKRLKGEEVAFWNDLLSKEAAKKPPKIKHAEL
# [8] = Drug metabolism in human serum assessed as esterase-mediated (1S,4S)-1,4-Dimethyl-7-oxo-5,6-diphenyl-3-(phenylsulfonyl)bicyclo[2.2.1]hept-5-ene-2-carbaldehyde metabolite formation by measuring half life by HPLC analysis; format: ADME, cell-free
# Procedure, shortened: (§1)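 The prodrug was incubated in mouse, rat, rabbit or human serum. HPLC followed esterase-mediated hydrolysis to the bicyclic intermediate, giving a half-life, and the subsequent beta-elimination was followed for up to 20 h.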
# [9] = Drug metabolism in PBS buffer assessed as (1S,4S)-1,4-Dimethyl-7-oxo-5,6-diphenyl-3-(phenylsulfonyl)bicyclo[2.2.1]hept-5-ene-2-carbaldehyde formation at pH 7 at 20 uM in absence of porcine liver esterase after 6 hrs by HPLC analysis
# Procedure, shortened: (§2)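 The prodrug was incubated without porcine liver esterase for up to 6 h, in either PBS (pH 7) or simulated gastric fluid (pH ~1). HPLC monitored hydrolysis to the acetal-cleaved bicyclic intermediate.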
# [10] = molecular target: T1, Liver carboxylesterase; test: Drug metabolism in pH 1 SGF assessed as porcine liver esterase-mediated (1S,4S)-1,4-Dimethyl-7-oxo-5,6-diphenyl-3-(phenylsulfonyl)bicyclo[2.2.1]hept-5-ene-2-carbaldehyde formation at 20 uM after 2 mins by HPLC analysis; format: ADME; conditions: pig, isolated protein, pH 1, 2 min
# Procedure, shortened: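 The prodrug was incubated in simulated gastric fluid (pH ~1) containing porcine liver esterase at 37 °C. HPLC tracked formation of the hydrolysed bicyclic intermediate and of the beta-elimination product for up to 7 h.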
# [11] = Drug metabolism in pH 1 SGF assessed as (1S,4S)-1,4-Dimethyl-7-oxo-5,6-diphenyl-3-(phenylsulfonyl)bicyclo[2.2.1]hept-5-ene-2-carbaldehyde formation at 20 uM in absence of porcine liver esterase after 6 hrs by HPLC analysis; procedure, shortened: as §2
# [12] = system: Mus musculus; test: Hepatoprotective activity in LPS-stimulated ip dosed C57BL/6 mouse assessed as reduction in LPS-induced ALT levels pretreated for 30 mins followed by LPS addition and measured after 6 hrs; format: functional, organism-based
# [13] = molecular target: T1, Liver carboxylesterase; test: Drug metabolism in PBS buffer assessed as porcine liver esterase-mediated carbon monoxide release at pH 7 at 20 uM incubated for 48 hrs by HPLC analysis; format: ADME; conditions: pig, isolated protein, pH 7, 48 h
# Procedure, shortened: (§3)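 Prodrug at a starting concentration of 20 was incubated with porcine liver esterase (3 U/mL) in PBS containing 5% DMSO at 37 °C. CO release was followed by HPLC as formation of the beta-elimination product.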
# [14] = system: Mus musculus; test: Hepatoprotective activity in LPS-stimulated ip dosed C57BL/6 mouse assessed as reduction in LPS-induced AST levels pretreated for 30 mins followed by LPS addition and measured after 6 hrs; format: functional, organism-based
# [15] = Drug metabolism in mouse RAW264.7 cells assessed as carbon monoxide release at 50 uM after 5 hrs by COP1-based fluorescence assay; format: ADME, cell-based; conditions: raw264.7, 5 h
# [16] = system: RAW264.7; test: Cytotoxicity against mouse RAW264.7 cells assessed as reduction in cell viability at 50 uM uM incubated for 5 hrs by WST8 assay; format: cell-based; conditions: raw264.7, 5 h
# [17] = Drug metabolism in mouse serum assessed as esterase-mediated (1S,4S)-1,4-Dimethyl-7-oxo-5,6-diphenyl-3-(phenylsulfonyl)bicyclo[2.2.1]hept-5-ene-2-carbaldehyde metabolite formation by measuring half life by HPLC analysis; format: ADME, cell-free; procedure, shortened: as §1
# [18] = Drug metabolism in rabbit serum assessed as esterase-mediated (1S,4S)-1,4-Dimethyl-7-oxo-5,6-diphenyl-3-(phenylsulfonyl)bicyclo[2.2.1]hept-5-ene-2-carbaldehyde metabolite formation by measuring half life by HPLC analysis; format: ADME, cell-free, Oryctolagus cuniculus; procedure, shortened: as §1
# [19] = Drug metabolism in rat serum assessed as esterase-mediated (1S,4S)-1,4-Dimethyl-7-oxo-5,6-diphenyl-3-(phenylsulfonyl)bicyclo[2.2.1]hept-5-ene-2-carbaldehyde metabolite formation by measuring half life by HPLC analysis; format: ADME, cell-free; procedure, shortened: as §1
# [20] = system: RAW264.7; test: Antiinflammatory activity in mouse RAW264.7 cells assessed as reduction in LPS-induced TNFalpha secretion preincubated for 4 hrs followed by LPS addition and measured after 1 hr by ELISA; format: functional, cell-based
# [21] = system: Mus musculus; test: Antiinflammatory activity in LPS-stimulated ip dosed C57BL/6 mouse assessed as inhibition of LPS-induced serum TNFalpha levels pretreated for 30 mins followed by LPS addition and measured after 6 hrs by ELISA; format: functional, organism-based
# [22] = Drug metabolism in PBS buffer assessed as half life for carbon monoxide release at pH 7 by HPLC analysis
# [23] = Drug metabolism in pH 7.4 PBS assessed as 3',6'-dimethyl-[1,1':2',1''-terphenyl]-4'-carbaldehyde fromation by HPLC
# [24] = Drug metabolism in pH 7.4 PBS assessed as CO bounded myoglobin formation by measuring maximal absorption peak of deoxy-Mb incubated for 2 hrs by UV-vis absorption spectroscopy based myoglobin-CO assay
# [25] = molecular target: T1, Liver carboxylesterase; test: Drug metabolism in PBS buffer assessed as porcine liver esterase-mediated 3',6'-dimethyl-[1,1':2',1''-terphenyl]-4'-carbaldehyde formation at pH 7 at 20 uM after 36 hrs by HPLC analysis; conditions: pig, pH 7, 36 h; procedure, shortened: as §3
# [26] = molecular target: T1, Liver carboxylesterase; test: Drug metabolism in PBS buffer assessed as porcine liver esterase-mediated carbon monoxide release at pH 7 at 20 uM after 36 hrs by HPLC analysis; format: ADME; conditions: pig, isolated protein, pH 7, 36 h; procedure, shortened: as §3
# [27] = molecular target: T1, Liver carboxylesterase; test: Drug metabolism in PBS buffer assessed as porcine liver esterase-mediated (1S,4S)-1,4-Dimethyl-7-oxo-5,6-diphenyl-3-(phenylsulfonyl)bicyclo[2.2.1]hept-5-ene-2-carbaldehyde formation at pH 7 at 20 uM after 36 hrs by HPLC analysis; conditions: pig, pH 7, 36 h
structure (smiles),measurement,setting,value
Cc1cc(C=O)c(C)c(-c2ccccc2)c1-c1ccccc1,Activity,[1],inactive
same,Activity,[2],inactive
same,Activity,[3],inactive
same,Activity,[4],Non-Toxic
same,Activity,[5],inactive
same,inhibition,[6],inactive
C[C@@]12C(=O)[C@](C)(C(c3ccccc3)=C1c1ccccc1)[C@@H](S(=O)(=O)c1ccccc1)[C@H]2C(OC(=O)C1CC1)OC(=O)C1CC1,Drug metabolism,[7],Metabolite_Detected
CCCC(=O)OC(OC(=O)CCC)[C@@H]1[C@H](S(=O)(=O)c2ccccc2)[C@]2(C)C(=O)[C@]1(C)C(c1ccccc1)=C2c1ccccc1,Drug metabolism,[7],Metabolite_Detected
CC(=O)OC(OC(C)=O)[C@@H]1[C@H](S(=O)(=O)c2ccccc2)[C@]2(C)C(=O)[C@]1(C)C(c1ccccc1)=C2c1ccccc1,t1/2,[8],14 h
same,Drug metabolism,[9],Metabolite not detected
same,Drug metabolism,[10],Metabolite_Detected
same,Drug metabolism,[11],Metabolite not detected
same,Activity,[12],Dose-dependent effect
same,t1/2,[13],0.5 to 8 h
same,Activity,[2],Active
same,Activity,[14],Dose-dependent effect
same,Drug metabolism,[15],Metabolite_Detected
same,Drug metabolism,[7],Metabolite_Detected
same,Activity,[16],Non-Toxic
same,t1/2,[17],3 min
same,t1/2,[18],30 min
same,t1/2,[19],10 min
same,inhibition,[20],Dose-dependent effect
same,Activity,[21],Dose-dependent effect
C[C@@]12C(=O)[C@](C)(C(c3ccccc3)=C1c1ccccc1)[C@@H](S(=O)(=O)c1ccccc1)[C@H]2C=O,T1/2,[22],30 min
same,Drug metabolism,[23],Metabolite detected
same,Drug metabolism,[24],Metabolite detected
CC(C)(C)C(=O)OC(OC(=O)C(C)(C)C)[C@@H]1[C@H](S(=O)(=O)c2ccccc2)[C@]2(C)C(=O)[C@]1(C)C(c1ccccc1)=C2c1ccccc1,Drug metabolism,[25],Metabolite_Notdetected
same,Drug metabolism,[26],Metabolite_Notdetected
same,Drug metabolism,[27],Metabolite_Notdetected
